ChEMBL document CHEMBL1122646, “Synthesis of pyridine derivatives of L-phenylalanine as antisickling reagents” (1984)

Experiments:
Format in all cases: functional
[1] = Antisickling activity and percentage of cells sickled after incubation in 3 mM solution under oxygen content 20.1% was reported at normal atmospheric pressure.
In short: (§1)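 Washed homozygous SS erythrocytes (HbF <8%, MCHC 33.5 g %, stored 4 °C, used within 24 h) at 1.0% hematocrit in PBS pH 7.2 (295 mosmol/kg, 0.5% w/v BSA) with 3 mM compound. Incubated 1 h at 37 °C with rotation. Cells were air-exposed 10 min, deoxygenated with 4.06% O2/4.4% CO2/N2, or deoxygenated with N2 alone. PO2 measured, then anaerobic fixation, 30 min RT.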

[2] = Aantisickling activity and percentage of cells sickled after incubation in 3 mM solution under oxygen content 0.0% was reported.; in short: as §1
[3] = Antisickling activity and percentage of cells sickled after incubation in 3 mM solution under oxygen content 4.06% was reported at 30.8 mm of Hg pressure.; in short: as §1
[4] = Antisickling activity and change in mean corpuscular hemoglobin ratio was reported at a concentration of 4.80 mM.
In short: (§2)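 Erythrocytes incubated with compound as in the morphological assay (PBS pH 7.2, 295 mosmol/kg, 0.5% BSA, 37 °C) but at 10% hematocrit. Triplicate readings on each of three aliquots taken 1 to 3 h after exposure. Lysis and cyanomet-Hb conversion, then MCHC read on a Coulter hemoglobinometer. Values averaged over nine measurements and expressed as MCHC0/MCHC.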

[5] = Antisickling activity and change in mean corpuscular hemoglobin ratio was reported at a concentration of 1.35 mM.; in short: as §2
[6] = Effect of 3 mM of compound on homozygous sickle cells at a total oxygen saturation of 47% and estimates of volume fraction of HbS polymer present was determined.
In short: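 Homozygous SS cells (MCHC 33.9 g %) at 1% Hct with 3 mM compound, deoxygenated at 37 °C with 4.06% O2 gas (47% total O2 saturation per O2 affinity curve in PBS pH 7.392). Suspension forced through a 5-μm polycarbonate membrane at 3.1 cmHg. Passed cells weighed after 5-6 min, corrected for interstitial solvent with 3H-methoxyinulin. R = deoxygenated/oxygenated recovered weight. fp calculated with Cp 0.69 g/cm3 and Cs0 0.164 g/cm3.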

[7] = Antisickling activity and change in mean corpuscular hemoglobin ratio was reported at a concentration of 3.65 mM.; in short: as §2
[8] = Antisickling activity and change in mean corpuscular hemoglobin ratio was reported at a concentration of 2.55 mM.; in short: as §2

SMILES	Cells sickled [1] [%]	Cells sickled [2] [%]	Cells sickled [3] [%]	Ratio [4]	Ratio [5]	fp [6]	Ratio [7]	Ratio [8]
Cl.Cl.NC(Cc1ccccc1)C(=O)Nc1ccncc1 (centres undefined)	10.2	70.8	25.2					
Cl.Cl.NC(Cc1ccccc1)C(=O)Nc1cccnc1 (centres undefined)	11.4	59	23.6	1.17	1.05	0.24	1.13	1.07
Cl.Cl.NC(Cc1ccccc1)C(=O)Nc1ccccn1 (centres undefined)	9.1	71.1	32.6	1.15	1.04	0.24	1.11	1.08
